Values after ≈ are worked out from the molar mass of the structure shown. Active and inactive are the calls of the source. The calls are words filed in the database; no cut-off is given here.

This is an account of results in ChEMBL document CHEMBL4725492, “Dioxane-Linked Amide Derivatives as Novel Bacterial Topoisomerase Inhibitors against Gram-Positive Staphylococcus aureus” (ACS Med Chem Lett, 2020).

In series [1] the target is T1, DNA gyrase (Staphylococcus aureus) (UniProt P0A0K8+P20831). The series can be described thus: Inhibition of Staphylococcus aureus DNA gyrase assessed as double-strand break at 100 uM using relaxed pBR322 as substrate by ethidium bromide-based gel electrophoresis. The class given is protein-complex assay. An outline of the steps: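 Gyrase-mediated DNA cleavage reactions with test agent across 0.1–100 μM. Products were resolved on ethidium-stained gels into negatively supercoiled, nicked and linear forms. DSBs were taken as percent of total lane fluorescence in the linear band, correcting for the different emission of supercoiled versus linear and nicked DNA. Cleavage in enzyme-only controls was subtracted.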

Series [2] is described as follows: Growth inhibition of human K/VP.5 cells incubated for 48 hrs by sulforhodamine B assay. Format: functional.
Series [3] relates to Staphylococcus aureus. Put plainly: Antibacterial activity against Staphylococcus aureus USA300 by CLSI based agar dilution method. Format: functional. For orientation: Agar dilution tests growth on a series of plates holding different concentrations.
The target in series [4] is T1, DNA gyrase (Staphylococcus aureus). Put plainly: Inhibition of Staphylococcus aureus DNA gyrase assessed as single-strand break at 20 uM using relaxed pBR322 as substrate by ethidium bromide-based gel electrophoresis. The class given is protein-complex assay. A digest of the protocol:
(§1)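 S. aureus gyrase-mediated DNA cleavage: compound was incubated with enzyme and DNA, and products were resolved on an ethidium-stained gel into negatively supercoiled, nicked (single-strand break) and linear (double-strand break) forms. Lane fluorescence was corrected for differential band emission. Percent of each form was calculated, and enzyme-only cleavage was subtracted. Concentrations spanned 0.1 nM–200 μM, with a 20 μM single-point screen. Results are mean ± SD or range.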

For series [5] the target is unchanged. The series can be described thus: Inhibition of Staphylococcus aureus DNA gyrase assessed as double-strand break at 20 uM using relaxed pBR322 as substrate by ethidium bromide-based gel electrophoresis. Format: protein-complex assay. An outline of the steps: as §1
Series [6] concerns Staphylococcus aureus. Put plainly: Antibacterial activity against Staphylococcus aureus D83N by CLSI based agar dilution method. The class given is functional.
A further series deals with DNA gyrase (Staphylococcus aureus, UniProt P0A0K8+P20831). Put plainly: Inhibition of Staphylococcus aureus DNA gyrase using relaxed pBR322 as substrate by gel electrophoresis. Format: protein-complex assay.
Series [7] addresses T2, DNA topoisomerase 2-alpha (Homo sapiens, UniProt P11388). The series can be described thus: Inhibition of human topoisomerase 2alpha. A digest of the protocol: (§2)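 Human topoisomerase IIα decatenation activity was tested at a single concentration of 100 μM and reported as percent inhibition.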
The subject of the next series is K562. The series can be described thus: Growth inhibition of human K562 cells incubated for 48 hrs by sulforhodamine B assay. Format: functional.
The subject of series [8] is Staphylococcus aureus. The series can be described thus: Antibacterial activity against Staphylococcus aureus ATCC 29213 by CLSI based agar dilution method. The class given is functional.
Series [9] addresses Topoisomerase IV (Staphylococcus aureus, UniProt P0C1U9+P0C1S7). The series can be described thus: (§3) Inhibition of Staphylococcus aureus topoisomerase-4 assessed as reduction in decatenation of kinetoplast DNA agarose gel electrophoresis method. Format: protein-complex assay.
Series [10] concerns Staphylococcus aureus. The series can be described thus: Antibacterial activity against Staphylococcus aureus 3527 by CLSI based agar dilution method. The class given is functional.
The target of series [11] is Voltage-gated inwardly rectifying potassium channel KCNH2 (Homo sapiens, UniProt Q12809). Put plainly: Inhibition of human ERG. The conditions noted are these: for INH: human.
For series [12], the target named is T1, DNA gyrase (Staphylococcus aureus). Put plainly: Inhibition of Staphylococcus aureus DNA gyrase assessed as single-strand break using relaxed pBR322 as substrate by ethidium bromide-based gel electrophoresis. The class given is protein-complex assay. An outline of the steps:
as §1

Series [13] has as its target Topoisomerase IV (Staphylococcus aureus, UniProt P0C1S7+P0C1U9). The description is as §3. Format: protein-complex assay.
In series [14] the target is T1, DNA gyrase (Staphylococcus aureus). The series can be described thus: Inhibition of Staphylococcus aureus DNA gyrase assessed as double-strand break at upto 100 uM using relaxed pBR322 as substrate by ethidium bromide-based gel electrophoresis. The class given is protein-complex assay. The conditions noted are these: dose microM <=100. A digest of the protocol: as §1

Series [15] has the same target. Put plainly: Inhibition of Staphylococcus aureus DNA gyrase assessed as single-strand break at 100 to 200 uM using relaxed pBR322 as substrate by ethidium bromide-based gel electrophoresis. To be noted: dose microM 100-200. The class given is protein-complex assay. A digest of the protocol: as §1
Series [16] shares this target. The series can be described thus: Inhibition of Staphylococcus aureus DNA gyrase assessed as double-strand break at 100 to 200 uM using relaxed pBR322 as substrate by ethidium bromide-based gel electrophoresis. The class given is protein-complex assay. To be noted: dose microM 100-200. A digest of the protocol: as §1
The target is the same in series [17]. Put plainly: Inhibition of Staphylococcus aureus DNA gyrase assessed as double-strand break using relaxed pBR322 as substrate by ethidium bromide-based gel electrophoresis. The conditions noted are these: dose microM 0.0001-20. The class given is protein-complex assay. An outline of the steps:
as §1

The target in series [18] is T2, DNA topoisomerase 2-alpha. Put plainly: Inhibition of human topoisomerase 2alpha relative to control. An outline of the steps:
as §2

On to `O=C(O)c1cn(C2CC2)c2cc(N3CCNCC3)c(F)cc2c1=O`, for which the inhibition entry in [1] was “Active”.
The term MIC denotes the lowest concentration that inhibits growth of the organism. The term IC50 denotes the midpoint of a concentration-inhibition curve. Turning to `COc1ccc2nccc(CC[C@H]3OC[C@H](NC(=O)c4ccc(C)cc4)CO3)c2c1`, the INH is 17 µM in series [2], 18 µM in the series on K562 and over 30 µM in series [11]. In addition, the minimum inhibitory concentration (MIC) was 1 µg/mL (≈ 2.46 µM) against Staphylococcus aureus [3], over 32 µg/mL in the series with Staphylococcus aureus [6], 1 µg/mL (≈ 2.46 µM) in the series on Staphylococcus aureus [8] and 2 µg/mL (≈ 4.92 µM) in the series with Staphylococcus aureus [10]. For the same molecule, the inhibition result in series [4] is “Active”. Besides, the inhibition result in series [5] is “inactive”. The concentration for half-maximal inhibition (IC50) is 0.41 µM at DNA gyrase and “Not Active” at Topoisomerase IV [9]. Further, the “inhibition (INH)” value in series [7] is recorded as “Not Active”.
`COc1ccc2nccc(CC[C@H]3OC[C@H](NC(=O)c4ccc5c(c4)OCCO5)CO3)c2c1`: the MIC was 1 µg/mL (≈ 2.22 µM) against Staphylococcus aureus [3], over 32 µg/mL with Staphylococcus aureus [6], 1 µg/mL (≈ 2.22 µM) in the series with Staphylococcus aureus [8] and 0.5 µg/mL (≈ 1.11 µM) in the series on Staphylococcus aureus [10]. The inhibition entry in [4] is “Active”. For the same molecule, the inhibition result in [12] is “Dose-dependent effect”. The inhibition result in series [5] and in series [14] was “inactive” throughout. Further, the figures for the IC50 (against DNA gyrase; at Topoisomerase IV [13]; in series [11]) were 3.7 µM, over 200 µM and over 100 µM, respectively.
As for `COc1ccc2nccc(CC[C@H]3OC[C@H](NC(=O)c4ccc(Cl)cc4)CO3)c2c1`, the figures for the INH (in series [2]; in the series on K562; in series [11]) were 11 µM, 10 µM and 11 µM, respectively. Also, the minimum inhibitory concentration (MIC) against Staphylococcus aureus [3] was 1 µg/mL (≈ 2.34 µM); with Staphylococcus aureus [6], over 32 µg/mL; with Staphylococcus aureus [8], 1 µg/mL (≈ 2.34 µM); in the series on Staphylococcus aureus [10], 2 µg/mL (≈ 4.68 µM). Further, the inhibition result in [4] was “Active”. Moreover, in series [5], the inhibition entry is “inactive”. Besides, the IC50 is 0.61 µM against DNA gyrase and “Not Active” at Topoisomerase IV [9]. The “inhibition (INH)” value in series [7] is recorded as “Not Active”.
As to `O=c1ccc2ncc(=O)n3c2n1C[C@H]3CN1CCC(NCc2cc3c(cn2)OCCC3)CC1`, the inhibition entry in series [15] was “Active”. For the same molecule, the inhibition entry in [16] is “inactive”.
With `COc1ccc2nccc(CC[C@H]3OC[C@H](NC(=O)c4ccc5c(c4)NC(=O)CS5)CO3)c2c1`, the results for the INH (in [2]; in the series with K562; in series [11]) were over 200 µM, over 200 µM and over 30 µM, respectively. In addition, the MIC with Staphylococcus aureus [3] is at most 0.125 µg/mL; with Staphylococcus aureus [6], over 64 µg/mL; in the series with Staphylococcus aureus [8] it was 0.03 µg/mL (≈ 0.0626 µM); in the series with Staphylococcus aureus [10], at most 0.125 µg/mL. In addition, the inhibition entry in series [17] and in series [12] was “Dose-dependent effect” in each case. In addition, the IC50 against DNA gyrase was 0.13 µM; at Topoisomerase IV [13] it was 0.7 µM. Moreover, the “inhibition (INH)” value in series [18] was found to be 37%.
